# Compound activity as filed in PubChem.
# The sample as a whole holds a higher share of hits than the screen did.
# UPR XBP1 act = activators of adaptive XBP1 UPR arm, primary screen, cell-based, CHO-XBP1 luciferase reporter, luminescence, uHTS. IRE1-XBP1 UPR activation; percent of tunicamycin response, DMSO as zero. activation, % at 20 µM. hit rate 0.33% among 330,000. AID 463104, 2010;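 active = versus positive control, 20 µM dose yields 30% or more activation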;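 note: 100% = tunicamycin at 10 µg/mL and 0% = DMSO only wells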
#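 Signal: luciferase luminescence; Assay system: CHO-XBP1 luciferase reporter cells; Amount: one thousand reporter cells per well; Dosing: 20 µM single concentration, DMSO 1%; Benchmarks: high control tunicamycin 10 µg/mL final, low control DMSO vehicle only; Schedule: 6 h compound exposure at 37 °C, 5% CO2; Evaluation: percent activation relative to tunicamycin reference.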
# CHOP UPR activ = activators of apoptotic CHOP UPR arm, primary screen, cell-based, CHO-CHOP luciferase reporter, luminescence, uHTS; UPR activation; percent of tunicamycin response over DMSO baseline; activation, % at 10 µM; hit rate 0.34% among 330,000; AID 449763, 2010;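 active = at 10 µM dose, activation of 40% or more, normalized to positive control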;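 note: 100% = tunicamycin at 10 µg/mL and 0% = DMSO alone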
#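 Test system: CHO CHOP reporter cells. Input: 500 CHO-CHOP cells per well. Medium: F12 with 10% FBS. Technique: luciferase luminescence. Measure: percent activation relative to tunicamycin control. Dosing: 10 µM compound, 0.5% DMSO. Timing: 16-18 h cell attachment, then 6 h compound exposure, 37 °C.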
# CHOP inhibitor = inhibitors of CHOP promoter induction, primary screen, cell-based, unfolded protein response, luciferase reporter; CHO-K1 CHOP-promoter luciferase, tunicamycin-induced, 15-18 h; inhibition, % at 10 µM; hit rate 3.8% among 220,000;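 active = compounds that reduced the stress-induced luciferase reporter signal by more than about 70% of percent inhibition, limit read from the data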;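 note: 0% = tunicamycin plus vehicle and 100% = wells without tunicamycin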
# NOD2 RIPK2 PPI = NOD2-RIPK2 binding disruptors in cells, primary screen, fluorescence, CHO cells, BLA complementation; Receptor-interacting serine/threonine-protein kinase 2 (Homo sapiens), O43353; AID 624267, 2012; CCF4 ratio; hit rate 0.38% among 360,000; inhibition, % at 4.98 µM; in the data active = inhibition above about 21%;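 note: 0% = vehicle only and 100% = reference blocker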
# TLR9-MyD88 inh = inhibitors of TLR9-MyD88 association in cells, primary screen, cell-based, CHO, BLA complementation, fluorescence; Toll-like receptor 9 (Homo sapiens) + Myeloid differentiation primary response protein …; CCF4 FRET ratio; inhibition, % at 4.98 µM; hit rate 0.21% among 340,000;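 active = inhibition above the mean over all tested compounds plus 3 SD, cut at about 21% in these data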;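 note: 0% = DMSO only wells and 100% = clavulanate BLA inhibitor control wells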
# Target sequence (Q99836 whole entry, looked up): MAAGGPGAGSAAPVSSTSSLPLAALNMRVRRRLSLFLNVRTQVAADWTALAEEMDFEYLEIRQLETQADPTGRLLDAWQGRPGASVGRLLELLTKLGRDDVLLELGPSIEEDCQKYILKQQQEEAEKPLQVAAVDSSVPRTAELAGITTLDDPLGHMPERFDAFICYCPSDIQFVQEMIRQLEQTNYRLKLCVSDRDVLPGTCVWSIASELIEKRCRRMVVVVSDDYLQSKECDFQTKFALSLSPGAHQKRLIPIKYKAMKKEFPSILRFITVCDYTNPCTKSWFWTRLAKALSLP
# Target sequence (Q9NR96 whole entry, looked up): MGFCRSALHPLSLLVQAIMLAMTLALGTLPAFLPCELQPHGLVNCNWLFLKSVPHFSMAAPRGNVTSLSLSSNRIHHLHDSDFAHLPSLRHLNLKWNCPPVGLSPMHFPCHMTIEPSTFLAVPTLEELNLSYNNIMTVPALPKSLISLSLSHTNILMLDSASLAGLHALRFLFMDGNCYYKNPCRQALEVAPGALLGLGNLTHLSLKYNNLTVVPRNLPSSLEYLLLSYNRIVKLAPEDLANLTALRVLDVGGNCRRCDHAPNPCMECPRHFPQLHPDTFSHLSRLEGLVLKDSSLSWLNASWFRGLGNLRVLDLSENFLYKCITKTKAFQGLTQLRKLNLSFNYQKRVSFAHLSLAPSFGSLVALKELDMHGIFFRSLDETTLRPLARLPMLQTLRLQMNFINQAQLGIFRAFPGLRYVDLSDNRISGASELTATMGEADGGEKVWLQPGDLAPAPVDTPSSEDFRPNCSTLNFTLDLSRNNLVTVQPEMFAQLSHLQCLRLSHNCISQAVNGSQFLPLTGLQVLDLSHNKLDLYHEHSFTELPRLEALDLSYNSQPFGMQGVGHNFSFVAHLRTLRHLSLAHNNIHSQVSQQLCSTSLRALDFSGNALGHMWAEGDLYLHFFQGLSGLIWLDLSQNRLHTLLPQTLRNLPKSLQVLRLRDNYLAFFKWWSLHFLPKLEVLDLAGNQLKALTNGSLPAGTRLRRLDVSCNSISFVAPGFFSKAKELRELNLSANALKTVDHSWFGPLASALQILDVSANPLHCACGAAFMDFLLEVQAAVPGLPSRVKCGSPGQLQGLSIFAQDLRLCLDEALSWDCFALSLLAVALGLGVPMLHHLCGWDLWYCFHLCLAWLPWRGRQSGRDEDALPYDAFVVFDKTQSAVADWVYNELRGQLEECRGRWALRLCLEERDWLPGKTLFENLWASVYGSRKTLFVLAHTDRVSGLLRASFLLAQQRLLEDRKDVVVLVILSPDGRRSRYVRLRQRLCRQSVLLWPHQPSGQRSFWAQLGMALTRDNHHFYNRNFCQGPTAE
# TLR4-MyD88 BLA = inhibitors of TLR4-MyD88 association in cells, primary screen, cell-based, HeLa CL3-4, BLA complementation, FRET ratio. hit rate 0.18% among 200,000. Toll-like receptor 4 (Homo sapiens) + Myeloid differentiation primary response protein …. HeLa CL3-4 TLR4/MyD88 BLA complementation. inhibition, % at 8.4 µM; in the data active = inhibition above about 25%;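 note: 0% = vehicle and 100% = reference inhibitor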
# Numbers without * were called inactive; / = no result shown.
SMILES,UPR XBP1 act,CHOP UPR activ,CHOP inhibitor,NOD2 RIPK2 PPI,TLR9-MyD88 inh,TLR4-MyD88 BLA
CCc1nc(N)c(C#N)c(-c2ccc(F)cc2)c1C,-2,-2,6,2,8,-2
Cn1nc(C(C)(C)C)cc1C(=O)NCc1ccc(N2CCCC2=O)cc1,-2,6,83*,-11,-11,-14
O=C(NCc1ccccc1)C(c1cccc2ccccc12)n1c(=O)c(-c2ccco2)nc2ccccc21 (stereo not given),/,/,/,-11,/,/
CCC(CC)NC(=O)COC(=O)c1ccc(OCC(=O)Nc2ccccc2OC)c(OC)c1,18,2,82*,-11,-2,6
CCCCOC(=O)Nc1ccc(C(=O)OCCC)cc1,2,2,86*,3,5,16
COc1ccc(C2CC(=O)Oc3cc(OC)c(OC)c(OC)c32)cc1 (stereo not given),0,2,/,-6,-6,/
CC(C)NC(=O)C1(C)CCN1C(=O)c1ccccc1 (stereo not given),/,/,/,-10,/,/
CCNc1nc(NC(C)C)nc(N(C#N)CCOc2ccc(Cl)cc2Cl)n1,-2,-2,76*,2,-2,-10
COC(=O)c1cc(Nc2cc(C)c3ccc(O)cc3n2)cc(C(=O)OC)c1,0,-1,71*,7,-12,/
CC(C)c1ccc(/C=N/NC(=O)c2nnn(-c3nonc3N)c2CSC2=NCCS2)cc1,1,4,74*,-1,-8,-6
CCC(=Nc1ccccc1)C1=C(O)CC(C)(C)CC1=O,/,/,3,/,/,-6
CCCCn1c(=O)[nH]c(=O)c2c1nc(-c1ccc(CC)c([N+](=O)[O-])c1)n2C,8,-1,76*,/,/,-7
CC(C)C[C@H]1CNC(=O)C(=O)N1C[C@@H]1CCCN1C[C@H](Cc1ccccc1)N1C[C@H](Cc2ccccc2)N(CCc2ccccc2)C(=O)C1=O,/,/,/,4,/,/
CC(=O)N/N=C/c1c(C)[nH]n(-c2ccccc2)c1=O,-1,-1,56,-8,-1,2
CCOC(=O)c1sc(Nc2ccccc2)nc1C,4,4,32,4,-6,-4
O=C1CCCCCCC1Sc1ccccc1[N+](=O)[O-] (stereo not given),-2,-1,83*,-1,-1,-11
O=C(O)CCC(=O)Nc1nc2ccccc2s1,-1,1,72*,-13,12,3
COc1ccc(CNC(=O)/C=C/[C@H]2O[C@@H](n3cc(C)c(=O)[nH]c3=O)C[C@@H]2O)cc1,/,/,/,-3,/,/
Cc1ccc(Oc2ccc(-c3nc(N)nc(N)n3)cc2)cc1C,-1,2,89*,1,5,1
CCCCOC(=O)c1nc(Cl)c(Cl)c(N)c1Cl,0,4,6,-10,-5,-6
O=C(COc1ccccc1)Nc1cccc2nsnc12,0,0,76*,-3,-1,11
Cc1ccc(Nc2c(-c3ccccn3)nc3cc(C)ccn23)cc1,8,17,76*,3,9,1
CCc1ccccc1NC(=O)CNC(=O)CCC(=O)c1cc(C)sc1C,/,/,/,-9,-3,/
CCCCN(C(=O)NC(=O)Nc1cccc(C)c1C)S(C)(=O)=O,-2,0,81*,-3,-1,4
Cc1ccc(C(=O)O/N=C(\N)c2ccc(Br)cc2)cc1,-3,4,72*,-14,8,11
Cc1ccccc1NC(=S)NC(NC(=O)COc1ccccc1)C(Cl)(Cl)Cl (stereo not given),-3,1,83*,-6,-2,6
CC(C)C(N)c1csc(Nc2ccc(C(=O)NCCCO)cn2)n1 (stereo not given),/,/,/,-2,/,/
CC(C)(C)C(=O)N(CCN(C(=O)C(C)(C)C)c1ccccc1)c1ccccc1,0,2,78*,-2,-9,-8
